From ChEMBL document CHEMBL1123296, “Potential antiatherosclerotic agents. 5. An acyl-CoA:cholesterol O-acyltransferase inhibitor with hypocholesterolemic activity” (J Med Chem, 1986) come the findings set out here.

Where “and” joins values, the source holds several entries; their conditions need not be identical. Identical values can stand only once.

The test system of test [1] is Rattus norvegicus. As to the kind of experiment: (§1) Effect of serum lipids in cholesterol-fed rats Serum triglyceride at a dose of 1 mg/kg per day of the compound. In kind it is functional. The gist of the method: (§2)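 Rats fed diet with 1% cholesterol and 0.5% cholic acid, compound given in the diet at 1, 3 or 10 mg/kg per day. Read-outs were liver cholesterol (mg/g), serum cholesterol and serum triglycerides (mg/dL), each given as mean ± SEM. ED50 was derived from the dose response of liver cholesterol.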

The species entered for test [2] is Rattus norvegicus. In words: Compound was evaluated for the effect on serum lipids in cholesterol-fed rats. In kind it is functional. The gist of the method:
as §2

Test [3] concerns Rattus norvegicus. In words: Compound was evaluated for the effect of serum lipids in cholesterol-fed rats Serum triglyceride at a dose of 10 mg/kg per day. In kind it is functional. The gist of the method: as §2
The test system of test [4] is Rattus norvegicus. In words: Effect of serum lipids in cholesterol-fed rats and Serum cholesterol at a dose of 1 mg/kg per day of the compound. In kind it is functional. Put shortly: as §2
The species named for test [5] is Rattus norvegicus. As to the kind of experiment: Effective concentration required to effect liver cholesterol concentrations in rat. It is filed as functional. Put shortly: as §2
Test [6] has as its system Rattus norvegicus. The test is described as §1. In kind it is functional. Put shortly:
as §2
The source holds these as a separate data set.

Test [7] is filed under the species Rattus norvegicus. In words: Effect of liver Cholesterol absorption in cholesterol-fed rats. It is filed as functional. Put shortly:
as §2

For test [8], the target named is T1, Sterol O-acyltransferase 1 (Homo sapiens, UniProt P35610).
T1 sequence (P35610 whole entry): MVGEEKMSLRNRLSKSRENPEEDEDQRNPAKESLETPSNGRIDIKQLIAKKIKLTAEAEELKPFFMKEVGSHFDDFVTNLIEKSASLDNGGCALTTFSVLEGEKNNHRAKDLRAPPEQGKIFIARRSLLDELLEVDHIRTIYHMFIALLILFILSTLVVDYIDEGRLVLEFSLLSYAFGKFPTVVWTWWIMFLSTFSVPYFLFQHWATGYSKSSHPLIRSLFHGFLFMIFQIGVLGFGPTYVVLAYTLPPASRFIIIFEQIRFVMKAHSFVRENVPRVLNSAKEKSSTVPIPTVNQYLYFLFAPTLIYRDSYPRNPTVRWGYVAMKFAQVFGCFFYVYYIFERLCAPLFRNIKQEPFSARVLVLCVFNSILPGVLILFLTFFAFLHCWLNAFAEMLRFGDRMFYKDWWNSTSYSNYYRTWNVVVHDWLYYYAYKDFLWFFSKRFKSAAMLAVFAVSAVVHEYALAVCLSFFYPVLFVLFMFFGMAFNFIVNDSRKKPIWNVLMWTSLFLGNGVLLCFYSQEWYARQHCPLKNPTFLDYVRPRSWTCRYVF
As to the kind of experiment: In vitro inhibitory activity against acyl coenzyme A:cholesterol acyltransferase.

In general, ED50 refers to the dose at which the effect has come halfway, by size or by number of responders. A high value points to a need for a large dose. In the case of `CCCCCCCN(Cc1ccc(CC(C)(C)C)cc1)C(=O)Nc1ccc(F)cc1F` [CL-277082], the results for the Triglycerides in test [1], in test [3] and in test [6] were 121 mg/dL, 77 mg/dL and 132 mg/dL, respectively. In addition, the Cholesterol in test [2] is 84 mg/dL; in test [4], 211 mg/dL and 357 mg/dL. This molecule showed an ED50 in test [5] of 5.4 mg/kg. For the same molecule, the Liver cholesterol in test [7] is 15.6 mg/g.

One may read the IC50 as the concentration needed to halve the response being measured. Low readings indicate inhibition by little substance, high ones a need for much substance. `CC(=O)[C@H]1CC[C@H]2[C@@H]3CCC4=CC(=O)CC[C@]4(C)[C@H]3CC[C@]12C` [PROGESTERONE] yielded an IC50 in test [8] of 17 µM.
